Test results published in ChEMBL document CHEMBL2311264, “Synthesis and anticancer activity of heteroaromatic linked 4β-amido podophyllotoxins as apoptotic inducing agents” (Bioorg Med Chem Lett, 2013).
The source made the active and inactive calls. The rule behind the calls is not given here.

Columns and labels:
A549 [1] = assay: Induction of cell cycle arrest in human A549 cells assessed as S phase cells at 3 uM by FACS analysis (reference value: 3.69%); assay type: functional
A549 [2] = assay: Induction of cell cycle arrest in human A549 cells assessed as sub G1 phase cells at 1 uM by FACS analysis (reference value: 1.08%); assay type: functional
A549 [3] = assay: Induction of cell cycle arrest in human A549 cells assessed as S phase cells at 1 uM by FACS analysis (reference value: 3.69%); assay type: functional
A549 [4] = assay: Cytotoxicity against human A549 cells […] by MTT assay; assay type: functional, cell-based
A549 [5] = assay: Induction of apoptosis in human A549 cells assessed as cytoplasmic condensation at 3 uM after 24 hrs by Hoechst staining method; assay type: functional, cell-based
Method in brief: (§1)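 Cells were seeded at 10,000 per coverslip and grown 24 h, then treated 24 h. Vehicle control was 0.001% DMSO; etoposide was the standard. Hoechst at […] with 4% paraformaldehyde was added for 30 min at 37 °C. Random fields were imaged by fluorescence microscopy and apoptotic cells scored manually by cytoplasmic condensation, apoptotic bodies, nuclear fragmentation and relative fluorescence.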

HeLa = assay: Cytotoxicity against human HeLa cells […] by MTT assay; assay type: functional, cell-based
A549 [6] = assay: Induction of cell cycle arrest in human A549 cells assessed as G2/M phase cells at 1 uM by FACS analysis (reference value: 9.89%); assay type: functional
A549 [7] = assay: Induction of apoptosis in human A549 cells assessed as apoptotic bodies at 3 uM after 24 hrs by Hoechst staining method; assay type: functional, cell-based; method in brief: as §1
A549 [8] = assay: Induction of cell cycle arrest in human A549 cells assessed as sub G1 phase cells at 3 uM by FACS analysis (reference value: 1.08%); assay type: functional
A549 [9] = assay: Induction of cell cycle arrest in human A549 cells assessed as G2/M phase cells at 3 uM by FACS analysis (reference value: 9.89%); assay type: functional
A549 [10] = assay: Induction of apoptosis in human A549 cells assessed as nuclear fragmentation at 3 uM after 24 hrs by Hoechst staining method; assay type: functional, cell-based; method in brief: as §1
HT-29 = assay: Cytotoxicity against human HT-29 cells after 72 hrs by MTT assay; assay type: functional, cell-based; conditions: HT-29, 72 h
A549 [11] = assay: Induction of apoptosis in human A549 cells assessed as increase in caspase3 activity at 3 uM after 48 hrs relative to control; assay type: functional
Method in brief: (§2)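 A-549 cells were seeded at 2.5 × 10^6/well and treated 48 h alongside etoposide, then scraped and lysed on ice. Supernatant was mixed with 2X assay buffer and Ac-DEVD-AFC substrate for 1 h. Fluorescence (ex 400, em 505 nm) was read every 5 min, normalized to Bradford protein and expressed as fold over control. Two experiments, each in triplicate.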

A549 [12] = assay: Induction of apoptosis in human A549 cells assessed as cytoplasmic condensation at 1 uM after 24 hrs by Hoechst staining method; assay type: functional, cell-based; method in brief: as §1
B16 = assay: Cytotoxicity against mouse B16 cells […] by MTT assay; assay type: functional, cell-based
A549 [13] = assay: Induction of apoptosis in human A549 cells assessed as increase in caspase3 activity at 1 uM after 48 hrs relative to control; assay type: functional; method in brief: as §2
A549 [14] = assay: Induction of cell cycle arrest in human A549 cells assessed as G1 phase cells at 1 uM by FACS analysis (reference value: 85.33%); assay type: functional
A549 [15] = assay: Induction of apoptosis in human A549 cells assessed as apoptotic bodies at 1 uM after 24 hrs by Hoechst staining method; assay type: functional, cell-based; method in brief: as §1
A549 [16] = assay: Induction of apoptosis in human A549 cells assessed as increase in fluorescence at 1 uM after 24 hrs by Hoechst staining method relative to control; assay type: functional, cell-based; method in brief: as §1
A549 [17] = assay: Induction of apoptosis in human A549 cells assessed as nuclear fragmentation at 1 uM after 24 hrs by Hoechst staining method; assay type: functional, cell-based; method in brief: as §1
ACHN = assay: Cytotoxicity against human ACHN cells […] by MTT assay; assay type: functional, cell-based
A549 [18] = assay: Induction of apoptosis in human A549 cells assessed as increase in fluorescence at 3 uM after 24 hrs by Hoechst staining method relative to control; assay type: functional, cell-based; method in brief: as §1
A549 [19] = assay: Induction of cell cycle arrest in human A549 cells assessed as G1 phase cells at 3 uM by FACS analysis (reference value: 85.33%); assay type: functional
A549 [20] = assay: Induction of apoptosis in human A549 cells assessed as DNA fragmentation at 3 uM after 48 hrs by agarose gel electrophoretic analysis; assay type: functional, cell-based
Method in brief: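 Cells were seeded at 1 × 10^6/well and grown 48 h, then treated 48 h. Cells were pelleted and lysed. Lysate was given SDS and RNase-A at 56 °C for 2 h, then proteinase K at 37 °C for 2 h. DNA was precipitated with ammonium acetate and cold ethanol, washed with 80% ethanol and dissolved in TE. Laddering was read on 2% agarose gel in TE; 50 bp marker.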

**Q.** With COc1cc([C@@H]2c3cc4c(cc3[C@@H](NC(=O)c3cc(-c5ccc(Cl)c(Cl)c5)[nH]n3)[C@H]3COC(=O)[C@H]23)OCO4)cc(OC)c1OC as the molecule, how does the Activity (A549 [1]) read?
**A.** The Activity was 8.96%.

**Q.** What about the Activity (A549 [2]) of the same molecule?
**A.** The Activity was 6.77%.

**Q.** What about the Activity (A549 [3]) of the same molecule?
**A.** Its Activity is 2.27%.

**Q.** And the IC50 (A549 [4])?
**A.** Its IC50 is 2.1 µM.

**Q.** What about the Activity (A549 [5]) of the same molecule?
**A.** The Activity was “Active”.

**Q.** And the IC50 (HeLa)?
**A.** The IC50 was 9.3 µM.

**Q.** And the Activity (A549 [6])?
**A.** The Activity was 27.68%.

**Q.** What about the Activity (A549 [7]) of the same molecule?
**A.** The Activity was “Active”.

**Q.** And the Activity (A549 [8])?
**A.** Its Activity is 2.05%.

**Q.** What about the Activity (A549 [9]) of the same molecule?
**A.** Its Activity is 61.28%.

**Q.** What about the Activity (A549 [10]) of the same molecule?
**A.** Its Activity is “Active”.

**Q.** What about the IC50 (HT-29) of the same molecule?
**A.** The IC50 was 7.1 µM.

**Q.** What about the “fold change (FC)” value (A549 [11]) of the same molecule?
**A.** Its value is 6.

**Q.** What about the Activity (A549 [12]) of the same molecule?
**A.** The Activity was “Active”.

**Q.** And the IC50 (B16)?
**A.** The IC50 was 9.5 µM.

**Q.** What about the “fold change (FC)” value (A549 [13]) of the same molecule?
**A.** Its value is 4.

**Q.** And the Activity (A549 [14])?
**A.** The Activity was 63.35%.

**Q.** And the Activity (A549 [15])?
**A.** The Activity was “Active”.

**Q.** What about the Activity (A549 [16]) of the same molecule?
**A.** The Activity was “Active”.

**Q.** What about the Activity (A549 [17]) of the same molecule?
**A.** Its Activity is “Active”.

**Q.** What about the IC50 (ACHN) of the same molecule?
**A.** Its IC50 is 15.9 µM.

**Q.** What about the Activity (A549 [18]) of the same molecule?
**A.** The Activity was “Active”.

**Q.** What about the Activity (A549 [19]) of the same molecule?
**A.** The Activity was 27.71%.

**Q.** And the Activity (A549 [20])?
**A.** Its Activity is “Active”.
